Data on 12 compounds can be found in ChEMBL document CHEMBL1275301, “Antihypertensive activity of newer 1,4-dihydro-5-pyrimidine carboxamides: synthesis and pharmacological evaluation” (2010).

Activity calls are given as the source filed them. The calls are words filed in the database; no cut-off is given here.

Assay [1] concerns Rattus norvegicus. The experiment in a line: Antihypertensive activity against DOCA-salt induced hypertension in albino rat assessed as reduction in systolic blood pressure at 10 mg/kg, po after 120 mins by tail-cuff method. To be noted: Artery, 2 h. In kind it is functional. A digest of the protocol:
(§1)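 Rats given DOCA 20 mg/kg s.c. twice weekly in olive oil for 4 weeks, with 1% w/v NaCl as drinking water, reaching systolic 160–180 mm Hg. Rats were trained in restrainer and tail-cuff sessions. Compounds in 0.5% CMC were dosed at 10 mg/kg by oral feeding needle, with vehicle and nifedipine groups. BP was read before dosing and after, with the tail warmed at 37 °C for 2–5 min. Each compound was run three times in one week and readings averaged.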

Assay [2] has as its system Rattus norvegicus. The assay is described as follows: Antihypertensive activity against DOCA-salt induced hypertension in albino rat assessed as reduction in systolic blood pressure at 10 mg/kg, po up to 360 mins by tail-cuff method. It counts as functional, organism-based. Further details: dose 10 mg/kg. The following applies: Artery. The method in brief: as §1
Assay [3] has as its system Rattus norvegicus. The assay is described as follows: Antihypertensive activity against DOCA-salt induced hypertension in albino rat assessed as reduction in systolic blood pressure at 10 mg/kg, po after 30 mins by tail-cuff method. It counts as functional. The following applies: Artery, 0.5 h. A digest of the protocol:
as §1

For assay [4], the system named is Rattus norvegicus. The assay is described as follows: Antihypertensive activity against DOCA-salt induced hypertension in albino rat assessed as reduction in systolic blood pressure at 10 mg/kg, po after 720 mins by tail-cuff method. The following applies: Artery, 12 h. It counts as functional. A digest of the protocol: as §1
For assay [5], the system named is Rattus norvegicus. The experiment in a line: Antihypertensive activity against DOCA-salt induced hypertension in albino rat assessed as reduction in systolic blood pressure at 10 mg/kg, po after 900 mins by tail-cuff method. It counts as functional. The following applies: Artery, 15 h. The method in brief:
as §1

Assay [6] relates to Rattus norvegicus. The assay is described as follows: Antihypertensive activity against DOCA-salt induced hypertension in albino rat assessed as reduction in systolic blood pressure at 10 mg/kg, po after 240 mins by tail-cuff method. It counts as functional. The following applies: Artery, 4 h. The method in brief: as §1
Assay [7] concerns Rattus norvegicus. The assay is described as follows: Antihypertensive activity against DOCA-salt induced hypertension in albino rat assessed as reduction in systolic blood pressure at 10 mg/kg, po after 15 mins by tail-cuff method. In kind it is functional. The following applies: Artery, 0.25 h. A digest of the protocol:
as §1

Assay [8] concerns Rattus norvegicus. The experiment in a line: Antihypertensive activity against DOCA-salt induced hypertension in albino rat assessed as reduction in systolic blood pressure at 10 mg/kg, po after 300 mins by tail-cuff method. In kind it is functional. The following applies: Artery, 5 h. The method in brief: as §1
Assay [9] relates to Rattus norvegicus. The experiment in a line: Antihypertensive activity against DOCA-salt induced hypertension in albino rat assessed as reduction in systolic blood pressure at 10 mg/kg, po after 60 mins by tail-cuff method. The following applies: Artery, 1 h. In kind it is functional. The method in brief: as §1
The test system of assay [10] is Rattus norvegicus. The experiment in a line: Antihypertensive activity against DOCA-salt induced hypertension in albino rat assessed as reduction in systolic blood pressure at 10 mg/kg, po after 600 mins by tail-cuff method. In kind it is functional. The following applies: Artery, 10 h. The method in brief: as §1
The test system of assay [11] is Rattus norvegicus. The assay is described as follows: Antihypertensive activity against DOCA-salt induced hypertension in albino rat assessed as reduction in systolic blood pressure at 10 mg/kg, po after 360 mins by tail-cuff method. In kind it is functional. The following applies: Artery, 6 h. The method in brief: as §1
Assay [12] concerns Rattus norvegicus. The assay is described as follows: Antihypertensive activity against DOCA-salt induced hypertension in albino rat assessed as reduction in systolic blood pressure at 10 mg/kg, po after 180 mins by tail-cuff method. It counts as functional. The following applies: Artery, 3 h. The method in brief: as §1

On to `CC1=C(C(=O)Nc2ccc(F)cc2)C(c2ccc([N+](=O)[O-])cc2)N=C(SCc2ccccc2Cl)N1` (centres undefined), for which the inhibition in vivo at 10 mg/kg in the assay with Rattus norvegicus [1] was found to be 8.8%; in the assay with Rattus norvegicus [3], 3.1%; in the assay with Rattus norvegicus [4], 13.9%; with Rattus norvegicus [5], 11.3%; in the assay on Rattus norvegicus [6], 15.9%; in the assay with Rattus norvegicus [7], 1.5%. The inhibition in vivo at 10 mg/kg worked out at 18.5% in the assay on Rattus norvegicus [8]; 6.2% with Rattus norvegicus [9]; 17.4% with Rattus norvegicus [10]; 21.6% in the assay with Rattus norvegicus [11]; 12.4% with Rattus norvegicus [12]. In the assay on Rattus norvegicus [2], the result was Active.

In the case of `CC1=C(C(=O)Nc2ccc([N+](=O)[O-])cc2)C(c2ccc(Br)cc2)N=C(SCc2ccccc2Cl)N1` (centres undefined), the inhibition in vivo at 10 mg/kg in the assay with Rattus norvegicus [1] was determined as 7.7%; in the assay on Rattus norvegicus [3], 3.6%; in the assay on Rattus norvegicus [4], 6.7%; in the assay with Rattus norvegicus [5], 4.1%; in the assay on Rattus norvegicus [6], 15.4%; in the assay with Rattus norvegicus [7], 1.5%. The inhibition in vivo at 10 mg/kg was 16.9% with Rattus norvegicus [8]; 6.7% in the assay on Rattus norvegicus [9]; 9.7% in the assay on Rattus norvegicus [10]; 13.9% with Rattus norvegicus [11]; 11.3% with Rattus norvegicus [12]. The result in the assay with Rattus norvegicus [2] was Active.

For the compound `CC1=C(C(=O)Nc2ccc(Br)cc2)C(c2ccc(Cl)cc2Cl)N=C(SCc2ccc(F)cc2)N1` (centres undefined), the inhibition in vivo at 10 mg/kg is 22.7% in the assay with Rattus norvegicus [1]; 7.7% in the assay on Rattus norvegicus [3]; 27.3% with Rattus norvegicus [4]; 23.1% in the assay with Rattus norvegicus [5]; 36.4% in the assay with Rattus norvegicus [6]; 3.6% with Rattus norvegicus [7]. Further, the inhibition in vivo at 10 mg/kg with Rattus norvegicus [8] is 38.5%; in the assay with Rattus norvegicus [9] it was 16.9%; with Rattus norvegicus [10], 33.3%; in the assay with Rattus norvegicus [11] it was 40.7%; with Rattus norvegicus [12], 28.4%. Also, the result in the assay on Rattus norvegicus [2] was Active.

In the case of `CC1=C(C(=O)Nc2ccc(Br)cc2)C(c2ccc(Cl)cc2Cl)N=C(SCc2cccc(Cl)c2)N1` (centres undefined), the inhibition in vivo at 10 mg/kg in the assay with Rattus norvegicus [1] is 8.8%; with Rattus norvegicus [3], 3.1%; in the assay on Rattus norvegicus [4], 11.3%; in the assay with Rattus norvegicus [5], 7.2%; in the assay on Rattus norvegicus [6], 15.9%; with Rattus norvegicus [7], 1.5%. Further, the inhibition in vivo at 10 mg/kg with Rattus norvegicus [8] was 18.5%; in the assay with Rattus norvegicus [9], 6.2%; in the assay with Rattus norvegicus [10] it was 15.4%; with Rattus norvegicus [11], 20.6%; with Rattus norvegicus [12] it was 11.9%. Besides, the result in the assay on Rattus norvegicus [2] was Active.

As for `COc1ccc(C2N=C(SCc3ccc(F)cc3)NC(C)=C2C(=O)Nc2ccc(Br)cc2)cc1` (centres undefined), the inhibition in vivo at 10 mg/kg in the assay with Rattus norvegicus [1] worked out at 12.9%; in the assay on Rattus norvegicus [3], 6.2%; in the assay with Rattus norvegicus [4], 19.1%; with Rattus norvegicus [5], 15.4%; in the assay on Rattus norvegicus [6], 22.1%; in the assay on Rattus norvegicus [7] it was 3.6%. Also, the inhibition in vivo at 10 mg/kg worked out at 26.2% with Rattus norvegicus [8]; 8.7% with Rattus norvegicus [9]; 24.1% in the assay with Rattus norvegicus [10]; 33.5% in the assay with Rattus norvegicus [11]; 17% in the assay on Rattus norvegicus [12]. Also, the result in the assay on Rattus norvegicus [2] was Active.

Turning to `CC1=C(C(=O)Nc2ccc(Br)cc2)C(c2ccc(Cl)cc2Cl)N=C(SCc2ccccc2Cl)N1` (centres undefined), the inhibition in vivo at 10 mg/kg in the assay with Rattus norvegicus [1] came to 16%; in the assay on Rattus norvegicus [3], 5.7%; with Rattus norvegicus [4] it was 20.6%; in the assay on Rattus norvegicus [5], 16.4%; with Rattus norvegicus [6], 28.7%; with Rattus norvegicus [7] it was 3.1%. The inhibition in vivo at 10 mg/kg in the assay on Rattus norvegicus [8] amounted to 36.4%; in the assay with Rattus norvegicus [9], 11.8%; in the assay on Rattus norvegicus [10] it was 24.6%; in the assay with Rattus norvegicus [11] it was 38.1%; with Rattus norvegicus [12], 22.2%. For the same compound, the result with Rattus norvegicus [2] was Active.

With `CC1=C(C(=O)Nc2ccc([N+](=O)[O-])cc2)C(c2ccc(Br)cc2)N=C(SCc2ccc(F)cc2)N1` (centres undefined), the inhibition in vivo at 10 mg/kg in the assay on Rattus norvegicus [1] amounted to 12.9%; with Rattus norvegicus [3], 5.2%; in the assay with Rattus norvegicus [4] it was 27.3%; in the assay with Rattus norvegicus [5], 22.6%; in the assay with Rattus norvegicus [6], 27.2%; in the assay with Rattus norvegicus [7], 2.6%. Moreover, the inhibition in vivo at 10 mg/kg amounted to 34.4% in the assay on Rattus norvegicus [8]; 9.7% in the assay on Rattus norvegicus [9]; 32.3% in the assay on Rattus norvegicus [10]; 38.7% in the assay with Rattus norvegicus [11]; 17.5% in the assay on Rattus norvegicus [12]. Further, in the assay on Rattus norvegicus [2], the result was Active.

Consider `CC1=C(C(=O)Nc2ccc(F)cc2)C(c2ccc([N+](=O)[O-])cc2)N=C(SCc2ccc(F)cc2)N1` (centres undefined), for which the inhibition in vivo at 10 mg/kg in the assay with Rattus norvegicus [1] came out at 17%; with Rattus norvegicus [3] it was 5.7%; in the assay on Rattus norvegicus [4], 19.6%; with Rattus norvegicus [5] it was 13.8%; in the assay with Rattus norvegicus [6], 25.6%; in the assay with Rattus norvegicus [7] it was 3.1%. The inhibition in vivo at 10 mg/kg with Rattus norvegicus [8] amounted to 30.3%; in the assay with Rattus norvegicus [9] it was 10.8%; in the assay on Rattus norvegicus [10] it was 25.6%; with Rattus norvegicus [11], 33%; in the assay with Rattus norvegicus [12], 20.1%. Besides, in the assay with Rattus norvegicus [2], the result was Active.

Turning to `COc1ccc(C2N=C(SCc3ccccc3Cl)NC(C)=C2C(=O)Nc2ccc(F)cc2)cc1OC` (centres undefined), the inhibition in vivo at 10 mg/kg in the assay on Rattus norvegicus [1] was 17%; in the assay on Rattus norvegicus [3] it was 6.2%; in the assay on Rattus norvegicus [4], 23.2%; in the assay with Rattus norvegicus [5], 21%; with Rattus norvegicus [6], 30.3%; in the assay on Rattus norvegicus [7] it was 2.6%. The inhibition in vivo at 10 mg/kg in the assay on Rattus norvegicus [8] turned out to be 35.9%; in the assay on Rattus norvegicus [9], 11.8%; in the assay on Rattus norvegicus [10], 30.3%; in the assay with Rattus norvegicus [11], 39.2%; in the assay with Rattus norvegicus [12] it was 25.3%. Moreover, the result in the assay with Rattus norvegicus [2] was Active.

`COc1ccc(C2N=C(SCc3cccc(Cl)c3)NC(C)=C2C(=O)Nc2ccc(Br)cc2)cc1` (centres undefined): the inhibition in vivo at 10 mg/kg came out at 21.1% with Rattus norvegicus [1]; 7.7% in the assay on Rattus norvegicus [3]; 26.8% in the assay on Rattus norvegicus [4]; 22.6% in the assay with Rattus norvegicus [5]; 33.8% in the assay on Rattus norvegicus [6]; 3.1% with Rattus norvegicus [7]. Besides, the inhibition in vivo at 10 mg/kg with Rattus norvegicus [8] came to 39%; in the assay with Rattus norvegicus [9] it was 15.4%; in the assay with Rattus norvegicus [10] it was 32.8%; in the assay with Rattus norvegicus [11] it was 39.7%; in the assay on Rattus norvegicus [12], 27.3%. The outcome in the assay with Rattus norvegicus [2] was Active.

On to `CC1=C(C(=O)Nc2ccc([N+](=O)[O-])cc2)C(c2cccc([N+](=O)[O-])c2)N=C(SCc2ccccc2Cl)N1` (centres undefined), for which the inhibition in vivo at 10 mg/kg in the assay with Rattus norvegicus [1] was 7.7%; in the assay with Rattus norvegicus [3] it was 3.6%; in the assay on Rattus norvegicus [4], 11.3%; in the assay on Rattus norvegicus [5], 7.2%; in the assay on Rattus norvegicus [6], 12.8%; with Rattus norvegicus [7], 2.1%. The inhibition in vivo at 10 mg/kg with Rattus norvegicus [8] stood at 15.9%; in the assay on Rattus norvegicus [9] it was 6.7%; with Rattus norvegicus [10], 13.3%; in the assay on Rattus norvegicus [11] it was 17.5%; in the assay with Rattus norvegicus [12], 9.3%. The outcome with Rattus norvegicus [2] was Active.

On to `COc1ccc(C2N=C(SCc3ccccc3)NC(C)=C2C(=O)Nc2ccc(F)cc2)cc1OC` (centres undefined), for which the inhibition in vivo at 10 mg/kg in the assay with Rattus norvegicus [1] was determined as 8.8%; in the assay on Rattus norvegicus [3], 3.6%; in the assay on Rattus norvegicus [4], 1.5%; in the assay with Rattus norvegicus [5], 1%; with Rattus norvegicus [6], 11.8%; in the assay with Rattus norvegicus [7], 1.5%. The inhibition in vivo at 10 mg/kg was found to be 7.2% with Rattus norvegicus [8]; 6.2% in the assay with Rattus norvegicus [9]; 3.1% in the assay with Rattus norvegicus [10]; 3.6% with Rattus norvegicus [11]; 12.9% in the assay on Rattus norvegicus [12]. Further, the result in the assay on Rattus norvegicus [2] was Active.

Usually inhibition in vivo stands for the relative decrease from the control value, in per cent.
